Assays:
[1] = test system: Human immunodeficiency virus 1; assay: (§1) Effective antiviral dose required to block the spread of HIV-1D34 infection in human peripheral blood mononuclear cells; assay type: functional; details: read-out: ED50 (the source's name)
Outline: (§2)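 PBMC (1 × 10^6 cells) infected with HIV-1 D34 inoculum containing 1 ng p24, cultured at 37 °C in 5% CO2. Replication read as supernatant p24 at day 4. ED50 = 50% effective antiviral dose, estimated in some cases.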

MT2 [2] = assay: Tested for the drug concentration required to decrease HIV-1IIIb infected MT-2 cell viability compared to uninfected controls; assay type: functional; details: Homo sapiens
Outline: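 MT-2 cells with HIV-1 IIIb (MOI 0.001), 4-day culture. Viability by trypan blue exclusion. CC50 is the concentration lowering viability relative to uninfected controls; mostly estimated.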

MT2 [3] = assay: Effective antiviral dose required to block the spread of HIV-1 IIIb infection in MT-2 cells by monitoring the formation of syncytia.; assay type: functional; details: Homo sapiens, read-out: ED50 (the source's name)
Outline: (§3)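 MT-2 cells infected with HIV-1 IIIb at MOI 0.001, held at 37 °C in 5% CO2. Syncytium formation scored 4 days post-infection, at peak cytopathic effect. ED50 is the dose giving 50% reduction in syncytia; some values were estimated, and ">" means 50% was not reached at the top concentration.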

[4] = Tested for the drug concentration required to decrease […] infected human peripheral blood mononuclear cell viability compared to uninfected controls; assay type: functional
Outline: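 Uninfected and HIV-1 D34-infected PBMC at 37 °C, 5% CO2. Viability taken from mitogen-stimulated cell proliferation. CC50 is the concentration lowering viability relative to uninfected controls; mostly estimated.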

[5] = target: Human immunodeficiency virus type 1 reverse transcriptase (Human immunodeficiency virus 1) (UniProt Q72547); assay: In vitro inhibitory activity against HIV-1 reverse transcriptase at 100 uM
Outline: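 Recombinant HIV-1 RT (p51/p66 heterodimer, 90–95% pure, 0.0274 μM) with poly(rA) 10 μg/mL and (dT)10 primer 5 μg/mL; 8 μM α-35S-dTTP, 50 mM Tris-HCl pH 8.3, 10 mM MgCl2, 60 mM NaCl, 20 mM DTT, 0.05% NP-40. 37 °C, 15 min; TCA-precipitated label counted on filters. Percent inhibition at 100 μM, mean of at least two determinations.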

[6] = Selective index is the ratio of inhibitory concentrations of cellular DNA polymerase alpha to HIV-1 reverse transcriptase
Outline: (§4)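 Index = IC50 for cellular DNA polymerase α or δ divided by IC50 for HIV-1 RT. RT IC50 measured with recombinant RT and poly(rA):oligo(dT)10 template:primer.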

[7] = Selective index is the ratio of inhibitory concentrations of cellular DNA polymerase delta to HIV-1 reverse transcriptase; outline: as §4
MT2 [8] = assay: Effective antiviral dose required to block the spread of HIV-1 IIIb infection in MT-2 cells by monitoring the formation of syncytia; assay type: functional; details: Homo sapiens, read-out: ED50 (the source's name); outline: as §3
[9] = as §1; assay type: functional; details: read-out: ED50 (the source's name); outline: as §2

| SMILES | EC50 [1] [nM] | CC50 (MT2 [2]) [nM] | EC50 (MT2 [3]) [nM] | CC50 [4] [nM] | inhibition [5] [%] | Selectivity index [6] | Selectivity index [7] | EC50 (MT2 [8]) [nM] | EC50 [9] [nM] |
| --- | --- | --- | --- | --- | --- | --- | --- | --- | --- |
| CCNc1cccnc1N1CCN(Cc2cc(C)c(OC)c(C)c2)CC1 | 1000 | 15000 | 2000 | > 10000 | 73 | 30 | > 60 |  |  |
| CCNc1cccnc1N1CCN(C(=O)c2cc3ccccc3[nH]2)CC1 | 10 | > 30000 |  | > 10000 |  | 1500 | 2800 | 300 |  |
| CCNc1ccccc1N1CCN(C(=O)c2cc(C)c(OC)c(C)c2)CC1 |  |  |  | ~10000 | 21 |  |  |  | > 1000 |
| CC(C)Nc1cccnc1N1CCN(C(=O)c2cc3ccccc3[nH]2)CC1 | 1 | > 27000 |  | > 10000 | 96 | 1100 | 10000 | 300 |  |
| CC(C)(C)Nc1cccnc1N1CCN(C(=O)c2cc3ccccc3[nH]2)CC1 | 10 | > 2400 |  | 10000 | 89 | 225 | 2500 | 200 |  |
| CC(C)(C)Nc1cccnc1N1CCN(C(=O)c2cc3cc(F)ccc3[nH]2)CC1 | 10 | > 23000 |  |  | 89 | 233 | 1670 | 230 |  |
| CCNc1cccnc1N1CCN(C(=O)c2cc3cc(OC)ccc3[nH]2)CC1.CS(=O)(=O)O [ATEVIRDINE SULPHATE] | 1 | > 20000 |  |  | 92 | 200 | 1500 | < 200 |  |

Source: ChEMBL document CHEMBL1127691, “Discovery, synthesis, and bioactivity of bis(heteroaryl)piperazines. 1. A novel class of non-nucleoside HIV-1 reverse transcriptase inhibitors” (J Med Chem, 1994)
